Assay results published in ChEMBL document CHEMBL4732104, “Discovery of bardoxolone derivatives as novel orally active necroptosis inhibitors” (Eur J Med Chem, 2021).
The source made the active and inactive calls. No cut-off for these calls is given here.

Tests used:
Rattus norvegicus = experiment: Neuroprotective activity in middle cerebral artery occlusion-induced Sprague-Dawley rat model of ischemia-reperfusion injury assessed as reduction in cerebral infarct volume at 1 mg/kg by TTC staining based microscopic analysis relative to control; format: functional; design: scale not given: the % may be the effect or the level left
HT-29 [1] = experiment: Anti-necroptotic activity in human HT-29 cells assessed as inhibition of TNFalpha/SM-164/Z-VAD-fmk (TSZ)-induced necroptosis by measuring cell viability at 10 uM preincubated for 30 mins followed by TSZ stimulation and measured after 16 hrs by celltiter-glo luminescent cell viability assay relative to control; format: functional; conditions: time 16.5 hrs
In short: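 HT-29 cells in DMEM with 10% FBS, 37 °C, 5% CO2. Compound pretreatment 30 min, then TNF-α 20 ng/mL, Smac mimetic and z-VAD-fmk 20 μM for 16 h. Viability by CellTiter-Glo luminescence, normalised to untreated control cells.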

HT-29 [2] = experiment: Anti-necroptotic activity in human HT-29 cells assessed as inhibition of TNFalpha/SM-164/Z-VAD-fmk (TSZ)-induced necroptosis by measuring increase in cell viability measured after 12 hrs by celltiter-glo luminescent cell viability assay; format: functional, cell-based; conditions: for EC50: HT-29, 12 h
In short: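 HT-29 cells pretreated with test agent across a concentration range, then TNF-α (20 ng/mL), Smac mimetic (10 nM) and z-VAD-fmk (20 μM) for 12–16 h. CellTiter-Glo viability. EC50 ± SD from at least three independent experiments.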

L929 = experiment: Anti-necroptotic activity in mouse L929 cells assessed as inhibition of TNFalpha/Z-VAD-fmk (TZ)-induced necroptosis by measuring increase in cell viability measured after 12 hrs by celltiter-glo luminescent cell viability assay; format: functional, cell-based; conditions: L929, 12 h
In short: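 Mouse L929 fibroblasts pretreated with test agent, then mouse TNF-α (20 ng/mL) plus z-VAD-fmk (20 μM). Incubation stated as 4 h in table footnote and 12 h in figure legend. CellTiter-Glo viability. EC50 ± SD from at least three independent repeats.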

HT-29 [3] = experiment: Anti-necroptotic activity in human HT-29 cells assessed as inhibition of TNFalpha/SM-164/Z-VAD-fmk (TSZ)-induced necroptosis by measuring increase in cell viability at 10 uM measured after 12 hrs by celltiter-glo luminescent cell viability assay; format: functional, cell-based
In short: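 HT-29 cells in DMEM with 10% FBS at 37 °C, 5% CO2. Test agents at 10 μM, then TSZ stimulation for 12 h. Viability read by CellTiter-Glo luminescence.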

HT-29 [4] = experiment: Anti-necroptotic activity in human HT-29 cells assessed as inhibition of TNFalpha/SM-164/Z-VAD-fmk (TSZ)-induced necroptosis by measuring reduction in cell swelling at 5 uM preincubated for 30 mins followed by TSZ stimulation and measured after 12 hrs by phase contrast microscopic analysis; format: functional, cell-based; conditions: time 12.5 hrs
In short: (§1)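 HT-29 cells pretreated with DMSO or compound, then stimulated with TNF-α, Smac mimetic and z-VAD-fmk for 12 h. Necrotic morphology (swelling, membrane rupture) viewed by phase contrast microscopy at 200×.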

HT-29 [5] = experiment: Anti-necroptotic activity in human HT-29 cells assessed as inhibition of TNFalpha/SM-164/Z-VAD-fmk (TSZ)-induced necroptosis by measuring reduction in plasma membrane rupture at 5 uM preincubated for 30 mins followed by TSZ stimulation and measured after 12 hrs by phase contrast microscopic analysis; format: functional, cell-based; conditions: time 12.5 hrs; in short: as §1
HT-29 [6] = experiment: Anti-necroptotic activity in human HT-29 cells assessed as inhibition of TNFalpha/cycloheximide/Z-VAD-fmk (TCZ)-induced necroptosis by measuring increase in cell viability measured after 16 hrs by celltiter-glo luminescent cell viability assay; format: functional, cell-based
HT-29 [7] = experiment: Cytotoxicity against human HT-29 cells assessed as reduction in cell viability at 10 uM by MTT assay; format: cell-based; conditions: ht-29, 10 µM
HT-29 [8] = experiment: Protection against TNFalpha/SM-164 (TS)-induced apoptosis in human HT-29 cells assessed as increase in cell viability at 0.08 to 10 uM measured after 20 hrs by celltiter-glo luminescent cell viability assay; format: functional, cell-based; conditions: dose 0.08-10 µM
In short: (§2)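 HT-29 apoptosis induced by TNF-α 20 ng/mL plus Smac mimetic (20 h), or by TNF-α plus cycloheximide (24 h), with graded compound concentrations. Viability read by CellTiter-Glo luminescence; means ± S.D. of three independent experiments.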

HT-29 [9] = experiment: Protection against TNFalpha/cycloheximide (TC)-induced apoptosis in human HT-29 cells assessed as increase in cell viability at 0.08 to 10 uM measured after 24 hrs by celltiter-glo luminescent cell viability assay; format: functional, cell-based; conditions: dose 0.08-10 µM; in short: as §2

Row | Structure (SMILES) | EC50 (HT-29 [2]) | EC50 (L929) | further results
1 | COCCOC(=O)C1=C(C)NC(C)=C(C(=O)OC(C)C)C1c1cccc([N+](=O)[O-])c1 (stereo not drawn) [NIMODIPINE] | – | – | Activity (Rattus norvegicus): 26.8%
2 | Cc1ccc(Nc2nccc(N(C)c3ccc4c(C)n(C)nc4c3)n2)cc1S(N)(=O)=O [PAZOPANIB] | – | – | Activity (HT-29 [1]): >80%
3 | CC1(C)CC[C@]2(C(=O)O)CC[C@]3(C)C(=CC[C@@H]4[C@@]5(C)CC[C@H](O)C(C)(C)[C@@H]5CC[C@]43C)[C@@H]2C1 [OLEANOLIC_ACID] | > 10000 nM | – | –
4 | CCNC(=O)[C@]12CCC(C)(C)C[C@H]1[C@H]1C(=O)C=C3[C@@]4(C)C=C(C#N)C(=O)C(C)(C)[C@@H]4CC[C@@]3(C)[C@]1(C)CC2 | 1380 nM | 4150 nM | –
5 | CC(C)c1cc(C(=O)N2Cc3ccc(CN4CCN(C)CC4)cc3C2)c(O)cc1O | – | – | inhibition (HT-29 [3]): Active
6 | CC1(C)CC[C@]2(NC(=O)C(C)(F)F)CC[C@]3(C)[C@H](C(=O)C=C4[C@@]5(C)C=C(C#N)C(=O)C(C)(C)[C@@H]5CC[C@]43C)[C@@H]2C1 [OMAVELOXOLONE] | 1410 nM | 5250 nM | –
7 | CC1(C)CC[C@]2(C(=O)O)CC[C@]3(C)[C@H](C(=O)C=C4[C@@]5(C)C=C(C#N)C(=O)C(C)(C)[C@@H]5CC[C@]43C)[C@@H]2C1 [BARDOXOLONE] | 1300 nM | > 10000 nM | Activity (HT-29 [1]): >100%; Activity (HT-29 [4]): Active; Activity (HT-29 [5]): Active; inhibition (HT-29 [2]): Dose-dependent effect; inhibition (HT-29 [6]): Dose-dependent effect; Activity (HT-29 [7]): Toxic; Activity (HT-29 [8]): inactive; Activity (HT-29 [9]): inactive
8 | C=CCNC1=C2C[C@@H](C)C[C@H](OC)[C@H](O)[C@@H](C)/C=C(\C)[C@H](OC(N)=O)[C@@H](OC)/C=C\C=C(/C)C(=O)NC(=CC1=O)C2=O | – | – | inhibition (HT-29 [3]): Active
9 | CC1(C)CC[C@]2(C(=O)N[C@@H]3CCCc4ccccc43)CC[C@]3(C)[C@H](C(=O)C=C4[C@@]5(C)C=C(C#N)C(=O)C(C)(C)[C@@H]5CC[C@]43C)[C@@H]2C1 | 1910 nM | 820 nM | –
10 | CC1(C)CC[C@]2(C(=O)n3ccnc3)CC[C@]3(C)[C@H](C(=O)C=C4[C@@]5(C)C=C(C#N)C(=O)C(C)(C)[C@@H]5CC[C@]43C)[C@@H]2C1 | 2100 nM | 1460 nM | –
11 | CC1(C)CC[C@]2(C(=O)n3cnc(-c4ccccn4)c3)CC[C@]3(C)[C@H](C(=O)C=C4[C@@]5(C)C=C(C#N)C(=O)C(C)(C)[C@@H]5CC[C@]43C)[C@@H]2C1 | 290 nM | 610 nM | –
12 | CC1(C)CC[C@]2(C(=O)N[C@H]3CCCc4ccccc43)CC[C@]3(C)[C@H](C(=O)C=C4[C@@]5(C)C=C(C#N)C(=O)C(C)(C)[C@@H]5CC[C@]43C)[C@@H]2C1 | 1810 nM | 620 nM | –
13 | CC1(C)CC[C@]2(C(=O)O)[C@H](O)C[C@]3(C)C(=CC[C@@H]4[C@@]5(C)CC[C@H](O)C(C)(C)[C@@H]5CC[C@]43C)[C@@H]2C1 | > 10000 nM | – | –
14 | COC(=O)/C=C/C(=O)OC | – | – | inhibition (HT-29 [3]): inactive
15 | CC1(C)CC[C@]2(C(=O)NCc3ccccc3)CC[C@]3(C)[C@H](C(=O)C=C4[C@@]5(C)C=C(C#N)C(=O)C(C)(C)[C@@H]5CC[C@]43C)[C@@H]2C1 | 1630 nM | 1030 nM | –
16 | COC(=O)[C@@]12OC[C@]34[C@H]([C@@H](O)[C@@H]1O)[C@@]1(C)CC(=O)C(O)=C(C)[C@@H]1C[C@H]3OC(=O)[C@H](OC(=O)C=C(C)C)[C@@H]24 | – | – | inhibition (HT-29 [3]): inactive
17 | CC1(C)CC[C@]2(C(=O)NCCNC(=O)OC(C)(C)C)CC[C@]3(C)[C@H](C(=O)C=C4[C@@]5(C)C=C(C#N)C(=O)C(C)(C)[C@@H]5CC[C@]43C)[C@@H]2C1 | 2810 nM | 1480 nM | –
18 | CC1(C)CC[C@]2(C(=O)NC3CCCCC3)CC[C@]3(C)[C@H](C(=O)C=C4[C@@]5(C)C=C(C#N)C(=O)C(C)(C)[C@@H]5CC[C@]43C)[C@@H]2C1 | 1300 nM | > 10000 nM | –
19 | COC(=O)[C@]12CCC(C)(C)C[C@H]1[C@H]1C(=O)C=C3[C@@]4(C)C=C(C#N)C(=O)C(C)(C)[C@@H]4CC[C@@]3(C)[C@]1(C)CC2 [BARDOXOLONE METHYL] | 4340 nM | > 10000 nM | –
